Measurements from different studies.
Each line is one published result; the experiments were not run side by side.
Target: Protein kinase C epsilon type (PRKCE, Homo sapiens, UniProt Q02156)
Sequence (Q02156 1-737, as in one of the studies): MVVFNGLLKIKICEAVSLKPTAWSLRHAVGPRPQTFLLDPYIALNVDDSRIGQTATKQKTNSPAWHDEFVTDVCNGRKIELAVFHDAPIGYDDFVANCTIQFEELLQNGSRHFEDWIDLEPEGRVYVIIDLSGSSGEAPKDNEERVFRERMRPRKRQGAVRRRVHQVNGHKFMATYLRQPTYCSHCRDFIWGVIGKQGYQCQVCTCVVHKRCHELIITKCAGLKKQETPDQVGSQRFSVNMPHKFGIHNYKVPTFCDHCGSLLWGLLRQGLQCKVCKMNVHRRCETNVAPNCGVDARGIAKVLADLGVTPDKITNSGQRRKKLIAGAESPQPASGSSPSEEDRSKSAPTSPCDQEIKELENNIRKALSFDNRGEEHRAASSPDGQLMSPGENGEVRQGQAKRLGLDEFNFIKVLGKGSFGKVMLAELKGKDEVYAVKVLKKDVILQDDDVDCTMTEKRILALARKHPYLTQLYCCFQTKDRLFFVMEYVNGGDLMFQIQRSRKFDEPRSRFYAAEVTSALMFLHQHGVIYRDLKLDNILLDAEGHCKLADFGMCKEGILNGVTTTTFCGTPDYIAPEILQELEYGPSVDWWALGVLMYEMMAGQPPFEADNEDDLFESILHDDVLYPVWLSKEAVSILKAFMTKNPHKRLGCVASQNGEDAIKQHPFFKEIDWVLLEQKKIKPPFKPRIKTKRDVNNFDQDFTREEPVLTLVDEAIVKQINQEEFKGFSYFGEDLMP

The remaining binding of COc1ccnn2ncc(-c3ccnc(N(C)C)n3)c12 is reported as 100% (binding; 1 µM).
The remaining binding of FC(F)(F)Oc1cccc(-c2cnc3ccc(-c4ccncc4)nn23)c1 is reported as 62% (cell-free assay, competition with immobilised ligand; 5 µM).
For N[C@@H]1CCN(c2nccc(-c3cnn4ncccc34)n2)C1, the remaining binding was 97% (binding; 1 µM).
The remaining binding of CS(=O)(=O)N1CCCC(NC(=O)[C@H](CCC2CCCCC2)NC(=O)c2ccc(CNc3ncnc4c3nnn4-c3ccccc3)cc2)C1 (stereo partly shown) is reported as 63% (cell-free assay, competition with immobilised ligand; 0.1 µM).
The remaining binding of CC1CCCN1c1nccc(-c2cnn3ncccc23)n1 (stereo not shown) is reported as 100% (binding; 1 µM).
O=C(c1ccc(Nc2ncc(Cl)c(-c3ccc(Cl)s3)n2)cc1)N1CCC(N2CCCC2)CC1 gave a remaining binding of 45% (binding, competition with immobilised ligand; 1 µM).
CC(C)(C)c1ccc(-c2nc(CBr)nn2-c2cccc(O)c2)cc1 has a remaining binding of 73% (cell-free assay, competition with immobilised ligand; 10 µM).
COc1ccc2c(O[C@@H]3C[C@H]4C(=O)N[C@]5(C(=O)O)CC5/C=C\CCCCC[C@H](NC(=O)OC5CCCC5)C(=O)N4C3)cc(-c3csc(NC(=O)C(C)C)n3)nc2c1C (stereo partly shown) has a remaining binding of 58% (cell-free assay, competition with immobilised ligand; 1 µM).
Nc1ncc2c(n1)-c1c([nH]c3ccc(C#CC4CC4)cc13)CCCC2 gave a remaining binding of 98% (binding, competition with immobilised ligand; 1 µM).
With CCN1CCN(Cc2ccc(C(=O)Nc3ccc(C)c(Oc4ccc5c(c4)CC(=O)N5)c3)cc2C(F)(F)F)CC1 the remaining binding was 100% (binding, competition with immobilised ligand; 1 µM).
COc1cnc(Nc2cccc(S(N)(=O)=O)c2)nc1N1CCN(c2ccccc2)CC1 gave a remaining binding of 100% (binding, competition with immobilised ligand; 1 µM).
With COc1cc(-c2cn(C3CCc4ccccc4N(CC(F)(F)F)C3=O)nn2)ccc1-n1ccc(C)n1 (stereo not shown) the remaining binding was 100% (cell-free assay, competition with immobilised ligand; 1 µM).
With O=C(NCCCN1CCOCC1)c1ccc(Nc2nccc(-c3cc4ccccc4s3)n2)cc1 the remaining binding was 71% (binding, competition with immobilised ligand; 1 µM).
For Cn1nc(C(=O)NCc2ccc(C(=O)O)cc2)cc1-c1ccc2[nH]ccc2c1, the remaining binding was 64% (cell-free assay, competition with immobilised ligand; 0.1 µM).
C[C@@H]1CN(c2ccc3ncc(-c4ccc5[nH]nc(C6CC6)c5c4)n3n2)C[C@H](C)O1 has a remaining binding of 64% (binding, competition with immobilised ligand; 0.5 µM).
CCC(=N\O)/C(C)=C/c1ccc(F)cc1 gave a remaining binding of 76% (cell-free assay, competition with immobilised ligand; 1 µM).
The remaining binding of Cc1cnc(Nc2ccc(C(=O)N3CCC(N4CCCC4)CC3)cc2)nc1-c1cc2ccccc2s1 is reported as 26% (binding, competition with immobilised ligand; 1 µM).
CN(C)c1nccc(-c2cnc3ncccn23)n1 gave a remaining binding of 100% (binding; 1 µM).
COc1cc(-c2cn(C3CCc4c(F)cccc4N(CC(F)(F)F)C3=O)nn2)ccc1-n1cnc(C)c1 (stereo not shown) has a remaining binding of 100% (cell-free assay, competition with immobilised ligand; 1 µM).
CN(c1nccc(-c2cnn3ncccc23)n1)C1CC1 gave a remaining binding of 83% (binding; 1 µM).
CN(C(=O)c1ccccc1)c1cc(N(C)c2ccc3c(c2)CCc2ccc(C(=O)NCCN4CCOCC4)cc2C3=O)ccc1F gave a remaining binding of 87% (cell-free assay, competition with immobilised ligand; 1 µM).
The remaining binding of F[C@@H]1CCN(c2nccc(-c3cnn4ncccc34)n2)C1 is reported as 88% (binding; 1 µM).
For O=C(Nc1c[nH]nc1C(=O)NC1CCNCC1)c1cc(F)cc(F)c1, the remaining binding was 70% (binding, competition with immobilised ligand; 1 µM).
With C[C@H]1CCN(c2nccc(-c3cnn4ncccc34)n2)C1 the remaining binding was 100% (binding; 1 µM).
C[C@@H](c1ccc(-n2cnc3c(N)ncnc32)cc1)N1CCc2nn(C)c(Cc3ccccc3)c2C1=O has a remaining binding of 74% (binding, competition with immobilised ligand; 0.1 µM).
